Measured values taken from ChEMBL document CHEMBL1165943, “Design and synthesis of new anticancer pyrimidines with multiple-kinase inhibitory effect” (Bioorg Med Chem, 2010).

Assays:
Type in all cases: functional
HL-60(TB) = test: Cytotoxicity against human HL-60(TB) cells assessed as cell growth at 10 uM; conditions: Homo sapiens, HL-60; read-out: Activity
Outline: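 Single-concentration 10 µM screen of HL-60(TB) within the 60-line panel, grown in RPMI 1640 with 5% FBS. The drug from DMSO stock is incubated 48 h at 37 °C, settled cells are TCA-fixed and SRB-stained, and absorbance is read at 515 nm. Percent growth is reported, and inhibition % is taken as 100 minus growth %.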

K562 = test: Cytotoxicity against human K562 cells assessed as cell growth at 10 uM; conditions: Homo sapiens, K562; read-out: Activity
Outline: (§1)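 Single-dose screen at 10 μM across the 60-cell-line panel. Cells grown in RPMI 1640 with 5% FBS and 2 mM L-glutamine, seeded at 5,000–40,000 cells/well according to doubling time, and treated 24 h later. Exposure lasted 48 h at 37 °C, 5% CO₂. Adherent cells were fixed with cold TCA, suspension cells were fixed settled, and both were stained with SRB and read at 515 nm. Growth % was recorded, with inhibition % = 100 − growth %.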

MOLT-4 = test: Cytotoxicity against human MOLT4 cells assessed as cell growth at 10 uM; conditions: Homo sapiens, MOLT-4; read-out: Activity; outline: as §1
SR = test: Cytotoxicity against human SR cells assessed as cell growth at 10 uM; conditions: Homo sapiens, SR; read-out: Activity; outline: as §1
HOP-62 = test: Cytotoxicity against human HOP62 cells assessed as cell growth at 10 uM; conditions: Homo sapiens, HOP-62; read-out: Activity
Outline: (§2)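 Single-concentration screen at 10 μM across the 60-cell-line panel (nine tissue types); growth percentage recorded per cell line, with inhibition taken as 100 minus growth percentage.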

NCI-H226 = test: Cytotoxicity against human NCI-H226 cells assessed as cell growth at 10 uM; conditions: Homo sapiens, NCI-H226; read-out: Activity; outline: as §1
NCI-H23 = test: Cytotoxicity against human NCI-H23 cells assessed as cell growth at 10 uM; conditions: Homo sapiens, NCI-H23; read-out: Activity; outline: as §1
NCI-H522 = test: Cytotoxicity against human NCI-H522 cells assessed as cell growth at 10 uM; conditions: Homo sapiens, NCI-H522; read-out: Activity; outline: as §1
HCC 2998 = test: Cytotoxicity against human HCC2998 cells assessed as cell growth at 10 uM; conditions: Homo sapiens, HCC 2998; read-out: Activity; outline: as §2
HCT-116 = test: Cytotoxicity against human HCT116 cells assessed as cell growth at 10 uM; conditions: Homo sapiens, HCT-116; read-out: Activity; outline: as §2
HCT-15 = test: Cytotoxicity against human HCT15 cells assessed as cell growth at 10 uM; conditions: Homo sapiens, HCT-15; read-out: Activity; outline: as §2
HT-29 = test: Cytotoxicity against human HT-29 cells assessed as cell growth at 10 uM; conditions: Homo sapiens, HT-29; read-out: Activity; outline: as §2
KM12 = test: Cytotoxicity against human KM12 cells assessed as cell growth at 10 uM; conditions: Homo sapiens, KM12; read-out: Activity; outline: as §1
SF-268 = test: Cytotoxicity against human SF268 cells assessed as cell growth at 10 uM; conditions: Homo sapiens, SF-268; read-out: Activity; outline: as §1
SF-539 = test: Cytotoxicity against human SF539 cells assessed as cell growth at 10 uM; conditions: Homo sapiens, SF-539; read-out: Activity; outline: as §1
SNB-75 = test: Cytotoxicity against human SNB75 cells assessed as cell growth at 10 uM; conditions: Homo sapiens, SNB-75; read-out: Activity; outline: as §1
U-251 = test: Cytotoxicity against human U251 cells assessed as cell growth at 10 uM; conditions: Homo sapiens, U-251; read-out: Activity; outline: as §1
LOX IMVI = test: Cytotoxicity against human LOXIMVI cells assessed as cell growth at 10 uM; conditions: Homo sapiens, LOX IMVI; read-out: Activity; outline: as §1
SK-MEL-2 = test: Cytotoxicity against human SK-MEL-2 cells assessed as cell growth at 10 uM; conditions: Homo sapiens, SK-MEL-2; read-out: Activity; outline: as §1
UACC-62 = test: Cytotoxicity against human UACC62 cells assessed as cell growth at 10 uM; conditions: Homo sapiens, UACC-62; read-out: Activity; outline: as §1
IGROV-1 = test: Cytotoxicity against human IGROV1 cells assessed as cell growth at 10 uM; conditions: Homo sapiens, IGROV-1; read-out: Activity; outline: as §1
OVCAR-3 = test: Cytotoxicity against human OVCAR-3 cells assessed as cell growth at 10 uM; conditions: Homo sapiens, OVCAR-3; read-out: Activity; outline: as §1
OVCAR-4 = test: Cytotoxicity against human OVCAR4 cells assessed as cell growth at 10 uM; conditions: Homo sapiens, OVCAR-4; read-out: Activity; outline: as §1
OVCAR-8 = test: Cytotoxicity against human OVCAR8 cells assessed as cell growth at 10 uM; conditions: Homo sapiens, OVCAR-8; read-out: Activity; outline: as §1
NCI/ADR-RES = test: Cytotoxicity against human NCI/ADR-RES cells assessed as cell growth at 10 uM; conditions: Homo sapiens, NCI/ADR-RES; read-out: Activity; outline: as §1
786-0 = test: Cytotoxicity against human 786-0 cells assessed as cell growth at 10 uM; conditions: Homo sapiens, 786-0; read-out: Activity; outline: as §2
A498 = test: Cytotoxicity against human A498 cells assessed as cell growth at 10 uM; conditions: Homo sapiens, A498; read-out: Activity; outline: as §2
ACHN = test: Cytotoxicity against human ACHN cells assessed as cell growth at 10 uM; conditions: Homo sapiens, ACHN; read-out: Activity; outline: as §2
CAKI-1 = test: Cytotoxicity against human Caki1 cells assessed as cell growth at 10 uM; conditions: Homo sapiens, CAKI-1; read-out: Activity; outline: as §2
UO-31 = test: Cytotoxicity against human UO31 cells assessed as cell growth at 10 uM; conditions: Homo sapiens, UO-31; read-out: Activity; outline: as §1
DU-145 = test: Cytotoxicity against human DU145 cells assessed as cell growth at 10 uM; conditions: Homo sapiens, DU-145; read-out: Activity; outline: as §2
MCF7 = test: Cytotoxicity against human MCF7 cells assessed as cell growth at 10 uM; conditions: Homo sapiens, MCF7; read-out: Activity; outline: as §1
MDA-MB-231 = test: Cytotoxicity against human MDA-MB-231 cells assessed as cell growth at 10 uM; conditions: Homo sapiens, MDA-MB-231; read-out: Activity; outline: as §1
BT-549 = test: Cytotoxicity against human BT549 cells assessed as cell growth at 10 uM; conditions: Homo sapiens, BT-549; read-out: Activity; outline: as §2
T47D = test: Cytotoxicity against human T47D cells assessed as cell growth at 10 uM; conditions: Homo sapiens, T47D; read-out: Activity; outline: as §1
MDA-MB-468 = test: Cytotoxicity against human MDA-MB-468 cells assessed as cell growth at 10 uM; conditions: Homo sapiens, MDA-MB-468; read-out: Activity; outline: as §1
[1] = Growth inhibition of human NCI60 cells at 10 uM after 48 hrs by sulforhodamine B assay relative to control; conditions: Homo sapiens, NCI60, 48 h; read-out: GI
Outline: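 Single 10 µM dose across the 60-line panel for 48 h, with the same culture, TCA fixation and SRB 515 nm read-out. Inhibition % = 100 − growth %, given as the mean over the 60 cell lines.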

CC(=O)c1ccc(-c2ccc(-c3ccnc(Nc4cc(C(F)(F)F)cc(C(F)(F)F)c4)n3)cn2)cc1
growth at 10 µM (HL-60(TB)): 107% | growth at 10 µM (K562): 98.5% | growth at 10 µM (MOLT-4): 91% | growth at 10 µM (SR): 96.5% | growth at 10 µM (HOP-62): 112% | growth at 10 µM (NCI-H226): 100% | growth at 10 µM (NCI-H23): 96.5% | growth at 10 µM (NCI-H522): 102% | growth at 10 µM (HCC 2998): 104% | growth at 10 µM (HCT-116): 92.9% | growth at 10 µM (HCT-15): 110% | growth at 10 µM (HT-29): 105% | growth at 10 µM (KM12): 114% | growth at 10 µM (SF-268): 106% | growth at 10 µM (SF-539): 89.7% | growth at 10 µM (SNB-75): 78.3% | growth at 10 µM (U-251): 101% | growth at 10 µM (LOX IMVI): 97.8% | growth at 10 µM (SK-MEL-2): 104% | growth at 10 µM (UACC-62): 104% | growth at 10 µM (IGROV-1): 99.7% | growth at 10 µM (OVCAR-3): 119% | growth at 10 µM (OVCAR-4): 94.6% | growth at 10 µM (OVCAR-8): 96.7% | growth at 10 µM (NCI/ADR-RES): 103% | growth at 10 µM (786-0): 105% | growth at 10 µM (A498): 97.4% | growth at 10 µM (ACHN): 103% | growth at 10 µM (CAKI-1): 97.4% | growth at 10 µM (UO-31): 79.3% | growth at 10 µM (DU-145): 114% | growth at 10 µM (MCF7): 90.8% | growth at 10 µM (MDA-MB-231): 98.2% | growth at 10 µM (BT-549): 99.8% | growth at 10 µM (T47D): 91.6% | growth at 10 µM (MDA-MB-468): 106% | inhibition of growth at 10 µM [1]: -2.21%
